# Screens from PubChem.
# FLuc inhib CS: inhibits firefly luciferase, flagging false hits in luciferase inhibition screens; P08659; 200,000 tested, 1.5% active; ATPLite firefly luciferase biochemical luminescence, 10 min; inhibition, % at 10 µM;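 active = inhibition above about 50% when tested at 10 µM, limit read from the data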
# Target sequence (P08659 whole entry, looked up): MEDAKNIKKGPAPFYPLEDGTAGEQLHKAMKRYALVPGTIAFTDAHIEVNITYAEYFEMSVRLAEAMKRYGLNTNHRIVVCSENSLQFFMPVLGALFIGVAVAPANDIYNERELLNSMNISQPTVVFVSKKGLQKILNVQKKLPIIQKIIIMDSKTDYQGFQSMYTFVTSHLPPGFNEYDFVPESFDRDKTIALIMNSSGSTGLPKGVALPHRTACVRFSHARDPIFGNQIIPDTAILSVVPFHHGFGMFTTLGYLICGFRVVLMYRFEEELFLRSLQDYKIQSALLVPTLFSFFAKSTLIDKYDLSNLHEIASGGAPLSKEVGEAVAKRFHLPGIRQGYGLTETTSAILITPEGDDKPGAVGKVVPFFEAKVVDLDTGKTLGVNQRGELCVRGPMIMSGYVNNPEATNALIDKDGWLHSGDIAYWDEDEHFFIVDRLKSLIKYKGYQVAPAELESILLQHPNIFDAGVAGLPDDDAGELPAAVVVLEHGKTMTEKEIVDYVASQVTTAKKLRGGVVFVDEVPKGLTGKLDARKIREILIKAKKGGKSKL
# C8 TRAIL sens: caspase-8 TRAIL sensitization; NB7+C8 cells + TRAIL, ATPlite viability luminescence; inhibition (viability loss, TRAIL sensitization), % at 10 µM; 360,000 tested, 1% active; AID 624354;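 active = compounds causing at least 50% loss of cell viability in the single-dose screen, relative to plate controls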
# FLuc stim CS: firefly luciferase counter-screen for stimulation assays. P08659. ATPlite luciferase biochemical, luminescence, 10 min; 0 = ATP-free wells, 1 = DMSO control. activation factor at 10 µM. 200,000 tested, under 10 active;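 active = luciferase activation factor, scaled between plate controls, of at least 2 with compound at 10 µM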
#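 Material: Luciferase/luciferin reagent mix | Doses: Test compounds dosed from 2 mM stocks in 100% DMSO | Timing: 10 min incubation after luciferase reagent addition, room temperature | Measured by: Luminescence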
# PPC-1+TRAIL kill: compounds killing PPC-1 cancer cells with TRAIL present (potentiator screen, no TRAIL-free arm); PPC-1 cells + TRAIL, ATPLite viability luminescence; 220,000 tested, 0.41% active; AID 1443; cell killing (% activity), % at 4 µM or 5 µM;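 active = cell killing above 50% in the first pass at 4 µM, then a duplicate retest at 5 µM averaging 50% or more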;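 note: plate controls were cells with TRAIL plus DMSO for no effect and medium-only wells lacking cells for full effect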
# Starred values were filed as active, the others as inactive; x = no result shown. This is a sample that favours compounds with a hit; in the whole collection about 1.5% have one here.
SMILES,FLuc inhib CS,C8 TRAIL sens,FLuc stim CS,PPC-1+TRAIL kill
O=C(NC(c1ccc(-c2ccccc2)cc1)c1cnccn1)C1CCN(CCOc2ccc(F)cc2)CC1 (configuration not stated),x,28,x,x
Cc1ccc2sc(N(CCCN(C)C)C(=O)c3ccc(S(=O)(=O)N4CCc5ccccc5C4)cc3)nc2c1C,x,76*,x,x
Cc1cc(N/N=C/c2ccccc2Cl)nc(NCc2ccccc2)n1,60*,57*,0.4,46
COc1cccc(-c2cc(C(=O)Nc3cccnc3)no2)c1,64*,33,0.4,28
O=C(NNC1=NS(=O)(=O)c2ccccc21)c1ccc([N+](=O)[O-])cc1,x,61*,x,x
COc1ccc(S(=O)(=O)N2CCC(C(=O)N[C@@H](C)C(=O)NCc3ccncc3)CC2)cc1,x,-9,x,x
Cc1cc(C)n2nc(C(=O)Nc3ccc4c(c3)OCO4)nc2n1,29,7,0.7,37
Cc1ccc2nc3ccc(N4CCCCCCC4)nn3c(=O)c2c1,62*,47,0.4,32
COc1cccc2sc(N(CCCN(C)C)C(=O)c3ccc(S(=O)(=O)N4CCc5ccccc5C4)cc3)nc12,x,83*,x,x
Cc1cccn2c(=O)c3cc(C(=O)NCCC4=CCCCC4)n(C)c3nc12,x,16,x,x
COc1cccc(NC(=O)c2nc(S(C)(=O)=O)ncc2Cl)c1,x,66*,x,x
COC(=O)Nc1nnc(-c2ccccc2Cl)s1,55*,36,0.4,27
CCCNC(=O)C1(C)CCN(C(=O)c2cccc(C#N)c2)C1 (configuration not stated),x,-13,x,x
Cc1cc(N/N=C/c2ccccc2O)nc(-c2ccccc2O)n1,61*,19,0.4,39
COc1ccc(C)cc1NC(=O)CN(Cc1nnc(-c2ccc(Cl)cc2)o1)C1CCCC1,-4,85*,1,25
O=C(Nc1ccc2c(c1)OCCO2)c1cccs1,70*,46,0.3,29
C/C(=N/NC(=O)c1ccccn1)c1ccco1,70*,54*,0.3,33
O=C(C[C@H]1C[C@H](C(=O)N2CCCCC2)[C@@]2(CCc3ccccc3)c3[nH]c4ccc(Cl)cc4c3CCN2C1=O)NCCC1=CCCCC1,x,55*,x,x
Nn1c(COc2cccc(Br)c2)nnc1SCC(=O)NCC1CCCO1 (configuration not stated),x,-1,x,x
COc1ccc(OCC(=O)N/N=C(\C)c2cc3ccccc3o2)cc1,81*,64*,0.2,40
S=C(Nc1ccc(Cl)cc1)Nc1cccc2cnccc12,-9,10,1.1,16
CN(C(=S)NC(=O)c1ccc(F)cc1)C1CCCCC1,x,23,x,x
CCCS(=O)(=O)N1CCN(Cc2ccc3c(c2)c2ccccc2n3CC)CC1,1,9,1,-7
O=C(Nc1nc2ccccc2s1)c1cccc(N2C(=O)CCC2=O)c1,x,30,x,x
O=[N+]([O-])c1c(Nc2ccccc2O)ccc2nonc12,-6,-3,1.1,x
SMILES,FLuc inhib CS,C8 TRAIL sens,FLuc stim CS,PPC-1+TRAIL kill
Cc1cc(N)n2nc(-c3ccccc3)c(-c3ccccc3)c2n1,x,-5,x,x
COc1cc(OC)cc(-c2nc3cc(C)ccc3o2)c1,25,26,0.7,29
Cc1ccc(-c2nc3cc(Cl)ccc3o2)cc1,86*,31,0.1,-12
c1ccc(COc2ccc(OCCCN3CCCC3)cc2)cc1,58*,20,0.4,49
CN1CCN2c3ccccc3CC(C#N)(C#N)C2C1 (configuration not stated),x,-8,x,x
Cc1nnc(SCC(=O)Nc2ccc(-c3nc4ccccc4s3)cc2)s1,80*,67*,0.2,22
Cc1ccc(C(=O)NC(=S)Nc2ccccc2C(F)(F)F)c(C)c1,-2,-1,1,12
O=[N+]([O-])c1ccc(Cl)c(S(=O)(=O)Nc2ccc(-c3ccc(N4CCOCC4)nn3)cc2)c1,x,7,x,x
CN=Cc1sc2ccccc2c1O,3,16,1,9
O=C(/C=C/c1cccs1)Nc1cccnc1,62*,26,0.4,32
CSc1ccc(CNC(=O)Cc2ccc(NC(=O)C3=C(C)OCCS3)cc2)cc1,x,59*,x,x
Cc1cccc(C(=O)O/N=C2\CCCc3ccccc32)c1,81*,16,0.2,-6
Cc1cc(C)cc(NC(=O)COc2coc(CN3CCc4ccccc4C3)cc2=O)c1,x,5,x,x
O=c1c2ccccc2ncn1-c1ccc(Cl)c(Cl)c1,-7,-2,1.1,8
Cc1ccc(C2=NS(=O)(=O)N(C)C(C(=O)NCc3ccccn3)=C2)cc1,x,-21,x,x
NC1=NC(=Nc2ccc(Br)cc2)c2ccccc21,53*,7,0.5,21
COc1ccc(CCNC(=O)c2cc3c(cc2Cl)N2CCCCCC2=NS3(=O)=O)cc1,x,-11,x,x
